# Measurements reported in ChEMBL document CHEMBL4364265, “Oridonin derivatives as potential anticancer drug candidates triggering apoptosis through mitochondrial pathway in the liver cancer cells” (Eur J Med Chem, 2019).
# Activity calls are given as the source filed them. No cut-off for these calls is given here.
# What was measured:
# PLC-PRF-5 [1] = experiment: Induction of apoptosis in human PLC/PRF/5 cells assessed as necrotic cells at 0.5 uM incubated for 24 hrs by annexin V staining based cell counting method (reference value: 0.59%); assay type: functional
# PLC-PRF-5 [2] = experiment: Induction of apoptosis in human PLC/PRF/5 cells assessed as live cells at 0.5 uM incubated for 24 hrs by annexin V staining based cell counting method (reference value: 88.95%); assay type: functional
# HepG2 [3] = experiment: Induction of apoptosis in human HepG2 cells assessed as live cells at 1 uM incubated for 24 hrs by annexin V staining based cell counting method (reference value: 87.35%); assay type: functional
# PLC-PRF-5 [4] = experiment: Induction of mitochondrial membrane potential loss in human PLC/PRF/5 cell incubated for 24 hrs by JC1 staining based fluorescence microscopic method; assay type: functional
# Procedure, shortened: (§1)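 Cells seeded in 12-well plates, cultured 12 h, treated 24 h (0, 0.25, 0.5, 1 µM). After a PBS wash, stained with JC-1 in medium for 20 min at 37 °C and washed three times. Red aggregate and green monomer fluorescence were imaged by fluorescence microscopy; the red/green ratio was taken; three independent experiments.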
# HepG2 [5] = experiment: Induction of mitochondrial membrane potential loss in human HepG2 cell incubated for 24 hrs by JC1 staining based fluorescence microscopic method; assay type: functional; procedure, shortened: as §1
# PLC-PRF-5 [6] = experiment: Antitumour activity against human PLC/PRF/5 cells xenografted in nude mouse assessed as reduction in tumour weight at 10 mg/kg, iv administrated once every 3 days for 4 weeks relative to control; assay type: functional; design: scale not given: the % may be the effect or the level left
# Procedure, shortened: (§2)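 PLC/PRF/5 xenograft. 2 × 10^7 cells in 0.2 mL saline were injected s.c. into the right forelimb of nude mice. At about 120 mm3, mice were randomized into 3 groups of 6 and dosed i.v. at 10 mg/kg once every three days for 4 weeks. Vehicle was 10% N-methylpyrrolidone/12% Tween-80/78% saline. Volume (a×b²/2) and body weight were recorded daily, and tumors were excised and weighed at the end.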
# HepG2 [7] = experiment: Induction of apoptosis in human HepG2 cells assessed as upregulation of cleaved PARP protein expression level incubated for 24 hrs by Western blot analysis; assay type: functional, cell-based
# Procedure, shortened: (§3)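 Cells were treated 24 h in DMEM with 0, 0.25, 0.5, 1.0 or 1.25 µM compound. Adherent and floating cells were lysed in RIPA on ice and protein measured by BCA. Equal protein was run on 7.5–12.5% SDS-PAGE and transferred to PVDF. Membranes were blocked in 5% milk/PBST, incubated with primary antibody overnight at 4 °C, and detected by ECL.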
# HepG2 [8] = experiment: Induction of apoptosis in human HepG2 cells assessed as shrunken chromatin at 0.25 to 1 uM incubated for 24 hrs by Hoechst 33258 dye based fluorescence microscopic method; assay type: functional, cell-based
# Procedure, shortened: (§4)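 About 2 × 10^4 cells per well were plated overnight and treated 24 h with 0, 0.25, 0.5 or 1 µM compound. Cells were fixed in 4% paraformaldehyde for 30 min at room temperature, stained with 20 µg/mL Hoechst 33258 for 20 min at 37 °C, and imaged by fluorescence microscopy.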
# A549 = experiment: Antiproliferative activity against human A549 cells incubated for 72 hrs by CCK8 cells; assay type: functional, cell-based; details: A549, 72 h
# Procedure, shortened: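 CCK-8 proliferation assay. 10,000 cells per well were preincubated 24 h at 37 °C with 5% CO2, then given compound dissolved in DMSO and incubated 72 h. CCK-8 was added for 4 h and absorbance read at 450 nm. IC50 was taken from dose-response curves as mean ± SEM of at least three independent experiments, with paclitaxel as positive control. HepG2 and L-O2 were grown in DMEM/10% FBS; A549 and RPMI-8226 in RPMI 1640/10% FBS.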
# PLC-PRF-5 [9] = experiment: Induction of cell cycle arrest in human PLC/PRF/5 cells assessed as accumulation at G2 phase at 0.5 uM incubated for 24 hrs by PI staining based flow cytometric analysis (reference value: 18.05%); assay type: functional
# HepG2 [10] = experiment: Induction of cell cycle arrest in human HepG2 cells assessed as accumulation at G1 phase at 1 uM incubated for 24 hrs by PI staining based flow cytometric analysis (reference value: 37.06%); assay type: functional
# PLC-PRF-5 [11] = experiment: Induction of apoptosis in human PLC/PRF/5 cells assessed as upregulation of cleaved PARP protein expression level incubated for 24 hrs by Western blot analysis; assay type: functional, cell-based; procedure, shortened: as §3
# HepG2 [12] = experiment: Induction of apoptosis in human HepG2 cells assessed as early apoptotic cells at 0.25 uM incubated for 24 hrs by annexin V staining based cell counting method (reference value: 3.60%); assay type: functional
# PLC-PRF-5 [13] = experiment: Induction of apoptosis in human PLC/PRF/5 cells assessed as increase in cytochrome c protein expression level at 0.25 to 1.25 uM incubated for 24 hrs by Western blot analysis; assay type: functional, cell-based; procedure, shortened: as §3
# HepG2 [14] = experiment: Induction of apoptosis in human HepG2 cells assessed as necrotic cells at 1 uM incubated for 24 hrs by annexin V staining based cell counting method (reference value: 3.40%); assay type: functional
# PLC-PRF-5 [15] = experiment: Induction of apoptosis in human PLC/PRF/5 cells assessed as early apoptotic cells at 0.25 uM incubated for 24 hrs by annexin V staining based cell counting method (reference value: 5.65%); assay type: functional
# HepG2 [16] = experiment: Induction of cell cycle arrest in human HepG2 cells assessed as accumulation at G2 phase at 1 uM incubated for 24 hrs by PI staining based flow cytometric analysis (reference value: 25.55%); assay type: functional
# HepG2 [17] = experiment: Induction of cell cycle arrest in human HepG2 cells assessed as accumulation at G1 phase at 0.25 uM incubated for 24 hrs by PI staining based flow cytometric analysis (reference value: 37.06%); assay type: functional
# PLC-PRF-5 [18] = experiment: Antiproliferative activity against human PLC/PRF/5 cells incubated for 72 hrs by CCK8 cells; assay type: functional, cell-based; details: PLC-PRF-5, 72 h
# PLC-PRF-5 [19] = experiment: Induction of apoptosis in human PLC/PRF/5 cells assessed as shrunken chromatin at 0.25 to 1 uM incubated for 24 hrs by Hoechst 33258 dye based fluorescence microscopic method; assay type: functional, cell-based; procedure, shortened: as §4
# PLC-PRF-5 [20] = experiment: Induction of cell cycle arrest in human PLC/PRF/5 cells assessed as accumulation at S phase at 0.25 uM incubated for 24 hrs by PI staining based flow cytometric analysis (reference value: 42.03%); assay type: functional
# PLC-PRF-5 [21] = experiment: Induction of apoptosis in human PLC/PRF/5 cells assessed as upregulation of cleaved caspase 3 protein expression level incubated for 24 hrs by Western blot analysis; assay type: functional, cell-based
# Procedure, shortened: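 After 24 h exposure (0, 0.25, 0.5, 1.0 and 1.25 µM), adherent plus floating cells collected, lysed in RIPA on ice 30 min, protein quantified by BCA; equal protein run on 7.5–12.5% SDS gels, transferred to PVDF, blocked 30 min in 5% milk/PBST, primary antibody overnight at 4 °C, ECL detection.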
# PLC-PRF-5 [22] = experiment: Antitumour activity against human PLC/PRF/5 cells xenografted in nude mouse assessed as tumour growth inhibition at 10 mg/kg, iv administrated once every 3 days for 4 weeks; assay type: functional, organism-based; procedure, shortened: as §2
# PLC-PRF-5 [23] = experiment: Induction of cell cycle arrest in human PLC/PRF/5 cells assessed as accumulation at G2 phase at 1 uM incubated for 24 hrs by PI staining based flow cytometric analysis (reference value: 18.05%); assay type: functional
# PLC-PRF-5 [24] = experiment: Induction of apoptosis in human PLC/PRF/5 cells assessed as down regulation of Bcl2 protein expression level incubated for 24 hrs by Western blot analysis; assay type: functional, cell-based; procedure, shortened: as §3
compound,measurement,setting,value
C=C1C(=O)[C@]23[C@H](OC(=O)/C=C/c4ccc(OC)cc4)[C@H]1CC[C@H]2[C@@]12CO[C@]3(O)[C@@H](O)[C@@H]1C(C)(C)CC[C@@H]2O,Activity,PLC-PRF-5 [1],0.82%
same,Activity,PLC-PRF-5 [2],64.3%
same,Activity,HepG2 [3],53.4%
same,Activity,PLC-PRF-5 [4],Dose-dependent effect
same,Activity,HepG2 [5],Dose-dependent effect
same,Activity,PLC-PRF-5 [6],38.1%
same,Activity,HepG2 [7],Dose-dependent effect
same,Activity,HepG2 [8],Active
same,IC50,A549,12 µM
same,Activity,PLC-PRF-5 [9],13.58%
same,Activity,HepG2 [10],42.33%
same,Activity,PLC-PRF-5 [11],Dose-dependent effect
same,Activity,HepG2 [12],5.3%
same,Activity,PLC-PRF-5 [13],Active
same,Activity,HepG2 [14],4.1%
same,Activity,PLC-PRF-5 [15],9.43%
same,Activity,HepG2 [16],22.67%
same,Activity,HepG2 [17],38.04%
same,IC50,PLC-PRF-5 [18],0.78 µM
same,Activity,PLC-PRF-5 [19],Active
same,Activity,PLC-PRF-5 [20],46.59%
same,Activity,PLC-PRF-5 [21],Dose-dependent effect
same,TGI,PLC-PRF-5 [22],Active
same,Activity,PLC-PRF-5 [23],6.11%
same,Activity,PLC-PRF-5 [24],Dose-dependent effect
